According to ChEMBL document CHEMBL2074271 (J Pharmacol Exp Ther, 2002):
Several values for one entry are separate records, joined by “and”; a condition that tells them apart may be missing. Identical values can stand only once.

Experiments:
Format in all cases: functional, cell-based
[1] = molecular target: T1, Solute carrier family 22 member 2 (Rattus norvegicus, UniProt Q9R0W2); assay: TP_TRANSPORTER: inhibition of TEA uptake (in the absence of bicarbonate) (TEA: 20 uM) in OCT2-expressing HEK293 cells
T1 sequence (Q9R0W2 whole entry): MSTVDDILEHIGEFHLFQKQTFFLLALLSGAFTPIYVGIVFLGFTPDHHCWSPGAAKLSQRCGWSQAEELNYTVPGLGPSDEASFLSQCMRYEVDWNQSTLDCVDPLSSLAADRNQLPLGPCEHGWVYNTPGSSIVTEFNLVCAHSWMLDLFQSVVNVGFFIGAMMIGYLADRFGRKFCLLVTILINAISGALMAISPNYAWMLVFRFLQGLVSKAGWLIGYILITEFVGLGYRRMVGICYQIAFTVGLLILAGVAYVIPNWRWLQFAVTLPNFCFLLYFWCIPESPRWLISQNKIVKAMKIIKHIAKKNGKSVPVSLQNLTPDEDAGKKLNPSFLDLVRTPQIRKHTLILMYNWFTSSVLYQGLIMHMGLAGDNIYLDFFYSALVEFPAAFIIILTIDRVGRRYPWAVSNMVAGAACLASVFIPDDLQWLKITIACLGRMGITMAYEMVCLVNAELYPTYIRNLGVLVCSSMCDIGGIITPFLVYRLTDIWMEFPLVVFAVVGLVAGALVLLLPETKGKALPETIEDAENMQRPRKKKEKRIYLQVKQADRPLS
Procedure, shortened: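 Uptake in rOCT1- or rOCT2-expressing stably transfected HEK 293 cells, run in bicarbonate-free Cross-Taggart phosphate buffer, pH 7.4, 25°C. 20 μM [14C]TEA final, 3 s incubation across inhibitor concentrations; ice-cold stopping buffer, centrifugation, washes, scintillation counting. Expressed relative to control uptake without inhibitor; IC50 mean ± S.E.M. of 3–6 experiments.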

[2] = molecular target: T1, Solute carrier family 22 member 2; assay: TP_TRANSPORTER: inhibition of TEA uptake (in the presence of bicarbonate) (TEA: 20 uM) in OCT2-expressing HEK293 cells
Procedure, shortened: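 Stably rOCT1- or rOCT2-transfected HEK 293 cells suspended in bicarbonate (25 mM) Krebs-Henseleit buffer, pH 7.4 set by 95% O2/5% CO2 bubbling, 25°C. […] Percent of uninhibited control; IC50 mean ± S.E.M. of 3–6 experiments.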

[3] = molecular target: T2, Solute carrier family 22 member 1 (Rattus norvegicus, UniProt Q63089); assay: TP_TRANSPORTER: inhibition of Amantadine uptake (in the presence of bicarbonate) (Amantadine: 10 uM) in OCT1-expressing HEK293 cells
T2 sequence (Q63089 whole entry): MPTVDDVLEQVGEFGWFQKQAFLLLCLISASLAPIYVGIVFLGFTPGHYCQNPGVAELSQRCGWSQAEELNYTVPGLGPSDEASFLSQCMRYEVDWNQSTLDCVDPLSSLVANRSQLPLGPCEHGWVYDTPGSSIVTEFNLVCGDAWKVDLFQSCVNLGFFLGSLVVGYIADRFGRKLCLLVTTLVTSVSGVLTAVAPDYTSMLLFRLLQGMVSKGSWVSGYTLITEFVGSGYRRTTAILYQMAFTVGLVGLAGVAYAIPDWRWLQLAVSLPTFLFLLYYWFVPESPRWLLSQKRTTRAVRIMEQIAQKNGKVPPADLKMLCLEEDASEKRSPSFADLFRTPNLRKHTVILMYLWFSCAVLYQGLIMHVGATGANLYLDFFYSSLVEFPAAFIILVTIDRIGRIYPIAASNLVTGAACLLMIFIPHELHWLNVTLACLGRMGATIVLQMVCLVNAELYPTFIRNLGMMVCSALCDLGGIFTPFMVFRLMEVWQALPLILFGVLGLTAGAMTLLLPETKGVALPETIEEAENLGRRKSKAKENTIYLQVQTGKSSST
Procedure, shortened: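 Rat OCT1 or OCT2 stably transfected HEK 293 cells, grown to 80% confluence, detached and resuspended in KHS (25 mM bicarbonate, pH 7.4, gassed O2/CO2 95%/5%), protein 5–6 mg/ml. […] Highest cyanine863 tested 200 μM. IC50 from 3–6 experiments.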

[4] = molecular target: T2, Solute carrier family 22 member 1; assay: TP_TRANSPORTER: inhibition of TEA uptake (in the absence of bicarbonate) (TEA: 20 uM) in OCT1-expressing HEK293 cells
Procedure, shortened: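 Uptake in rOCT1- or rOCT2-expressing stably transfected HEK 293 cells, run in bicarbonate-free Cross-Taggart phosphate buffer, pH 7.4, 25°C. 20 μM [14C]TEA final, 3 s incubation across inhibitor concentrations; ice-cold stopping buffer, centrifugation, washes, scintillation counting.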

[5] = molecular target: T2, Solute carrier family 22 member 1; assay: TP_TRANSPORTER: inhibition of TEA uptake (in the presence of bicarbonate) (TEA: 20 uM) in OCT1-expressing HEK293 cells
Procedure, shortened: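 Stably rOCT1- or rOCT2-transfected HEK 293 cells suspended in bicarbonate (25 mM) Krebs-Henseleit buffer, pH 7.4 set by 95% O2/5% CO2 bubbling, 25°C.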

Compound	IC50 [1] [µM]	IC50 [2] [µM]	IC50 [3]	IC50 [4] [µM]	IC50 [5] [µM]
CC[n+]1c(CC2C=C(C)N=C(c3ccccc3)N2C)ccc2ccccc21 (stereo not drawn) [Cyanine-863]	1.2	1	89 µM and > 200 µM	0.45	0.4
NC12CC3CC(CC(C3)C1)C2 [AMANTADINE]	290	210		280	500
CCN(CC)CCNC(=O)c1ccc(N)cc1 [PROCAINAMIDE]	215	90			
C=C[C@H]1C[N@@]2CC[C@H]1C[C@H]2[C@H](O)c1ccnc2ccc(OC)cc12 [QUININE]	38	13			
